Experiments:
[1] = system: Bovine viral diarrhea virus 1; assay: Antiviral activity against BVDV infected in MDBK cells assessed as reduction in viral induced cell destruction by MTT assay; assay type: functional, organism-based; details: Bovine viral diarrhea virus isolates and strains
How it was run: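 BVDV (Nose strain) infected MDBK cells (1 × 10^4 cells/well) at multiplicity of infection 0.01. Cells incubated at 37 °C with various compound concentrations for 3 days. Viability of infected cells read by MTT.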

HL-60 = assay: Growth inhibition of human HL60 cells; assay type: functional, cell-based
[2] = Cytotoxicity against mock-infected MDBK cells by LDH method; assay type: cell-based, Bos taurus; details: cattle
How it was run: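 Mock-infected MDBK cells (1 × 10^4 cells/well) incubated at 37 °C with various compound concentrations for 3 days. Viability measured by the LDH method.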

[3] = Selectivity index, ratio of CC50 for MDBK cells to EC50 for BVDV infected in MDBK cells; assay type: functional
How it was run: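 MDBK cells (1 × 10^4/well) were infected with BVDV Nose strain at MOI 0.01, or mock-infected, and held at 37 °C with various compound concentrations for 3 days. EC50 was taken from the reduction of virus-induced cell destruction, measured as MTT viability of infected cells. CC50 was taken from the reduction of viable cell number, measured by LDH in mock-infected cells. SI = CC50/EC50.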

| Structure (SMILES) | EC50 [1] [µM] | IC50 (HL-60) [µM] | CC50 [2] [µM] | Ratio CC50/EC50 [3] |
| --- | --- | --- | --- | --- |
| c1ccc2c(c1)[nH]c1ccncc12 | 2 | 11.4 | 40 |  |
| c1ccc2c(c1)[nH]c1cccnc12 | > 100 |  | > 100 |  |
| CCn1c2ccccc2c2cnccc21 | 2 |  | 29 |  |
| Cc1nccc2[nH]c3ccccc3c12 | 0.58 | 15.3 | 9.7 | 16.7 |
| Cn1c2ccccc2c2cnccc21 | 0.26 |  | 29 | 111.5 |
| c1ccc2c(c1)[nH]c1ncccc12 | 93 |  | > 100 |  |
| Cc1cccc2c1[nH]c1ccncc12 | 1.7 |  | 24 | 14.1 |
| Cc1cc2[nH]c3ccccc3c2cn1 | 2.2 |  | 70 | 31.8 |
| CCCn1c2ccccc2c2cnccc21 | 8.2 |  | 26 |  |
| CC(C)n1c2ccccc2c2cnccc21 | 11 |  | 30 |  |
| Cc1ccc2c(c1)[nH]c1ccncc12 | 1.1 |  | 24 | 21.8 |
| Cc1ccc2[nH]c3ccncc3c2c1 | 3 |  | 12 | 4 |
| c1ccc(Cn2c3ccccc3c3cnccc32)cc1 | 8.7 |  | 11 |  |
| CCCCn1c2ccccc2c2cnccc21 | 9.2 |  | 14 |  |
| Cc1cccc2[nH]c3ccncc3c12 | 1.2 |  | 16 | 13.3 |
| CCCCCCn1c2ccccc2c2cnccc21 | > 7.4 |  | 7.4 |  |
| Cn1ccc2nc3ccccc3c-2c1 | 4.3 |  | 65 | 15.1 |
| Cc1cncc2c1[nH]c1ccccc12 | 0.55 |  | 21 | 38.2 |
| CCN(CC)CCn1c2ccccc2c2cnccc21 | 8.9 |  | 10 |  |
| c1ccc2c(c1)[nH]c1ccccc12 [CARBAZOLE] | 64 |  | > 100 |  |
| c1ccc2c(c1)oc1ccccc12 [DIBENZOFURAN] | 58 |  | > 100 |  |
| c1ccc2c(c1)Cc1ccccc1-2 [FLUORENE] | 71 |  | > 100 |  |
| c1ccc2c(c1)[nH]c1cnccc12 [NORHARMANE] | 8.8 |  | 78 |  |

From ChEMBL document CHEMBL1142384, “Gamma-carboline derivatives with anti-bovine viral diarrhea virus (BVDV) activity” (Bioorg Med Chem, 2008)
